Measurements from ChEMBL document CHEMBL1135680, “Use of ab initio calculations to predict the biological potency of carboxylesterase inhibitors” (J Med Chem, 2002).

Assays:
Acylcarnitine hydrolase = target: T1, Acylcarnitine hydrolase (Mus musculus, UniProt Q91WG0); test: Inhibition of carboxylesterase in murine liver microsomes.; design: species or system Microsome
T1 sequence (Q91WG0 whole entry): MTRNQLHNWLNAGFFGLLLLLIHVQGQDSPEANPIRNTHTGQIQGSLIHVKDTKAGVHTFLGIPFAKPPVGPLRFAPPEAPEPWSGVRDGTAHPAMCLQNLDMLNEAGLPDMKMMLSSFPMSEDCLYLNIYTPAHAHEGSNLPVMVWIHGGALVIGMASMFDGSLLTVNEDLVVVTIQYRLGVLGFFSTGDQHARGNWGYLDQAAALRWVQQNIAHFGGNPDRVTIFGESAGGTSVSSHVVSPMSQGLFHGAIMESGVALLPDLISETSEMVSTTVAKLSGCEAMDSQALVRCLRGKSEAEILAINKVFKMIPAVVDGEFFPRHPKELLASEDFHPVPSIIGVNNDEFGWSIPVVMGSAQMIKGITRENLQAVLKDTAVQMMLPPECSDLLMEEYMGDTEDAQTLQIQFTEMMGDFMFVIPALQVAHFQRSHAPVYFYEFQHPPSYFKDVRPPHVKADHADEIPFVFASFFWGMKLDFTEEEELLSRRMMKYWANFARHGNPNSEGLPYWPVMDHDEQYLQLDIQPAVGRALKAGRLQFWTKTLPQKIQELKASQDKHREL
Method in brief: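 Liver microsomes from male Swiss-Webster mice (differential centrifugation, 100000g pellets), solubilized in 1% n-octyl-β-D-glucopyranoside, then dialyzed 48 h at 4 °C to remove it; 0.88 μg protein per well. Assay in 0.1 M sodium phosphate pH 7.4 at 30 °C: 5 min inhibitor preincubation (ethanol ≤1%), 0.5 mM p-nitrophenyl acetate, 405 nm.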

Liver carboxylesterase = target: T2, Liver carboxylesterase (Sus scrofa, UniProt Q29550); test: In vitro inhibition of porcine carboxylesterase.
T2 sequence (Q29550 whole entry): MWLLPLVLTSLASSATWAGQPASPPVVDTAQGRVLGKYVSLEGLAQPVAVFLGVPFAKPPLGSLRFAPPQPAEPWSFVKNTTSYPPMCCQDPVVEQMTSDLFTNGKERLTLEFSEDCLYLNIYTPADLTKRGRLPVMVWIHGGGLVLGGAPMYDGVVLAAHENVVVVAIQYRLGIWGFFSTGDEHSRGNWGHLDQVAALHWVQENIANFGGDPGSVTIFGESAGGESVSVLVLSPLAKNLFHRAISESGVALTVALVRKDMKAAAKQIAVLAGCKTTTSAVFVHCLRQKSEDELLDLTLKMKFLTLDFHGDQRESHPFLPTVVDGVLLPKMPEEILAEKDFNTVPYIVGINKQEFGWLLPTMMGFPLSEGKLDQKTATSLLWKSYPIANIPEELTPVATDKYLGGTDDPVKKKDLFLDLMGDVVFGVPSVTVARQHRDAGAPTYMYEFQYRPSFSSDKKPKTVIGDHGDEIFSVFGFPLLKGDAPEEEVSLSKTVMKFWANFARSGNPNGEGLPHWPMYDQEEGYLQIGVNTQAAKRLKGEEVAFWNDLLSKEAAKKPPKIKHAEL

Cocaine esterase = target: T3, Cocaine esterase (Homo sapiens, UniProt O00748); test: In vitro inhibition of carboxylesterase in human liver microsomes.; design: species or system Microsome
T3 sequence (O00748 whole entry): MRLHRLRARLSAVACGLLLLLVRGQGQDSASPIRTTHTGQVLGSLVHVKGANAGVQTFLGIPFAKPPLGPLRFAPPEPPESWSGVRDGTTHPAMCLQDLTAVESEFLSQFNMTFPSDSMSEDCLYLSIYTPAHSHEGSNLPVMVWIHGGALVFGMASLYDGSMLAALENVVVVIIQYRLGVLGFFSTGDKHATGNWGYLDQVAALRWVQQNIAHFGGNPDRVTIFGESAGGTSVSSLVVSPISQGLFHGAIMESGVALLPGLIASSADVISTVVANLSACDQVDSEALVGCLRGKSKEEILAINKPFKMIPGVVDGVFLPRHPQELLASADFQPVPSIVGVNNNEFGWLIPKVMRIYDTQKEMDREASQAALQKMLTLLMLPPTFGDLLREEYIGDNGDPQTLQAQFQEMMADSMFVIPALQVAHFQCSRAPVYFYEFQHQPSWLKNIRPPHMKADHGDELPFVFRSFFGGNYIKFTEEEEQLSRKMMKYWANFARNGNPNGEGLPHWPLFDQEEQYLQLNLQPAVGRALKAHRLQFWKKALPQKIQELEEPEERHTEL

CCCCCC/C=C/C(=O)C(F)(F)F
IC50 (Acylcarnitine hydrolase): 14800 µM
IC50 (Liver carboxylesterase): 6460 µM

CCCCCC[Se]CC(C)=O
IC50 (Acylcarnitine hydrolase): 302 µM
IC50 (Liver carboxylesterase): 155 µM

CCCCCC[Se](=O)CC(C)=O (stereo not given)
IC50 (Acylcarnitine hydrolase): 15.8 µM
IC50 (Liver carboxylesterase): 9.33 µM
-Log IC50 (Cocaine esterase): 5.69

CCCCCC[Se](=O)(=O)CC(C)=O
IC50 (Acylcarnitine hydrolase): 112 µM

CCCCCCS(=O)(=O)CC(C)=O
IC50 (Acylcarnitine hydrolase): 479 µM
IC50 (Liver carboxylesterase): 110 µM

CCCCCCCCC(=O)C(F)F
IC50 (Acylcarnitine hydrolase): 44.7 µM
IC50 (Liver carboxylesterase): 24.5 µM
-Log IC50 (Cocaine esterase): 5.3

CCCCCCCCC(=O)C(F)(F)F
IC50 (Acylcarnitine hydrolase): 38 µM
IC50 (Liver carboxylesterase): 21.4 µM
-Log IC50 (Cocaine esterase): 5.36

CCCCCCCC(F)(F)C(=O)C(F)(F)F
IC50 (Acylcarnitine hydrolase): 0.162 µM
IC50 (Liver carboxylesterase): 0.115 µM

CCCCCCNCC(=O)C(F)(F)F
IC50 (Acylcarnitine hydrolase): 0.0224 µM
IC50 (Liver carboxylesterase): 0.017 µM

CCCCCCSCC(C)=O
IC50 (Acylcarnitine hydrolase): 955 µM
IC50 (Liver carboxylesterase): 977 µM

CCCCCC[Se]CC(=O)C(F)(F)F
IC50 (Acylcarnitine hydrolase): 0.575 µM
IC50 (Liver carboxylesterase): 0.38 µM

CCCCCCOCC(C)=O
IC50 (Acylcarnitine hydrolase): 427 µM
IC50 (Liver carboxylesterase): 257 µM

CCCCCCCCC(=O)CF
IC50 (Acylcarnitine hydrolase): 1780 µM
IC50 (Liver carboxylesterase): 851 µM
-Log IC50 (Cocaine esterase): 3.85

CCCCCC[S+]([O-])CC(=O)C(F)(F)F (stereo not given)
IC50 (Acylcarnitine hydrolase): 0.447 µM
IC50 (Liver carboxylesterase): 0.17 µM
-Log IC50 (Cocaine esterase): 6.51

CCCCCC[Se](=O)(=O)CC(=O)C(F)(F)F
IC50 (Acylcarnitine hydrolase): 0.0132 µM
IC50 (Liver carboxylesterase): 0.0105 µM

CCCCCC[Se](=O)CC(=O)C(F)(F)F (stereo not given)
IC50 (Acylcarnitine hydrolase): 0.000501 µM
IC50 (Liver carboxylesterase): 0.000457 µM

CCCCCCS(=O)(=O)CC(=O)C(F)(F)F
IC50 (Acylcarnitine hydrolase): 0.447 µM
IC50 (Liver carboxylesterase): 0.676 µM

CCCCCCC#CC(=O)C(F)(F)F
IC50 (Acylcarnitine hydrolase): 2040 µM
IC50 (Liver carboxylesterase): 955 µM

CCCCCCOCC(=O)C(F)(F)F
IC50 (Acylcarnitine hydrolase): 0.12 µM
IC50 (Liver carboxylesterase): 0.0437 µM

CCCCCCSCC(=O)C(F)(F)F
IC50 (Acylcarnitine hydrolase): 0.0126 µM
IC50 (Liver carboxylesterase): 0.00832 µM

CCCCCCCCC(C)=O [2-DECANONE]
IC50 (Liver carboxylesterase): 67600 µM
